From ChEMBL document CHEMBL1152365, “First experimental identification of Ras-inhibitor binding interface using a water-soluble Ras ligand” (Bioorg Med Chem Lett, 2009) come the findings set out here.

The structures appear in SMILES notation. Calls of active or inactive are those of the source. No cut-off for these calls is given here.

The nature of data set [1]: Solubility in water. It is filed as physicochemical. Conditions: buffer.
A short description of data set [2]: Solubility in TRIS buffer. Format: physicochemical.
For data set [3], the target named is GTPase HRas (Homo sapiens) (UniProt P01112). Briefly: Binding affinity to H-Ras(1-166) expressed in BL21 De3 Escherichia coli by isothermal titration calorimetric study. On the technique in general: Isothermal titration calorimetry measures the heat released or taken up as one component is titrated into another.
Sequence of GTPase HRas (Homo sapiens) (P01112 whole entry, looked up): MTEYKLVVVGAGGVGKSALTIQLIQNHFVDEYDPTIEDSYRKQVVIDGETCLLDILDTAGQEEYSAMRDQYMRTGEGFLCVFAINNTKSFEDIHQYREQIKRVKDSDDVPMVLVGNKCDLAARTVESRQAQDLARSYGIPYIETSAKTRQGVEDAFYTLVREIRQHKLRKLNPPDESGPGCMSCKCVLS
Data set [4] has the same target. Briefly: Binding affinity to hexa-histidine tagged H-Ras.GDP(1-166) expressed in BL21 De3 Escherichia coli by NMR binding experiment.
In data set [5] the test system is NIH3T3. In words: Antiproliferative activity against mouse NIH/3T3 cells assessed as morphological changes at 150 uM after 48 hrs. It is filed as functional, cell-based.
Data set [6] deals with T1, Ras-specific guanine nucleotide-releasing factor 1 (Homo sapiens) (UniProt Q13972).
T1 sequence (whole entry): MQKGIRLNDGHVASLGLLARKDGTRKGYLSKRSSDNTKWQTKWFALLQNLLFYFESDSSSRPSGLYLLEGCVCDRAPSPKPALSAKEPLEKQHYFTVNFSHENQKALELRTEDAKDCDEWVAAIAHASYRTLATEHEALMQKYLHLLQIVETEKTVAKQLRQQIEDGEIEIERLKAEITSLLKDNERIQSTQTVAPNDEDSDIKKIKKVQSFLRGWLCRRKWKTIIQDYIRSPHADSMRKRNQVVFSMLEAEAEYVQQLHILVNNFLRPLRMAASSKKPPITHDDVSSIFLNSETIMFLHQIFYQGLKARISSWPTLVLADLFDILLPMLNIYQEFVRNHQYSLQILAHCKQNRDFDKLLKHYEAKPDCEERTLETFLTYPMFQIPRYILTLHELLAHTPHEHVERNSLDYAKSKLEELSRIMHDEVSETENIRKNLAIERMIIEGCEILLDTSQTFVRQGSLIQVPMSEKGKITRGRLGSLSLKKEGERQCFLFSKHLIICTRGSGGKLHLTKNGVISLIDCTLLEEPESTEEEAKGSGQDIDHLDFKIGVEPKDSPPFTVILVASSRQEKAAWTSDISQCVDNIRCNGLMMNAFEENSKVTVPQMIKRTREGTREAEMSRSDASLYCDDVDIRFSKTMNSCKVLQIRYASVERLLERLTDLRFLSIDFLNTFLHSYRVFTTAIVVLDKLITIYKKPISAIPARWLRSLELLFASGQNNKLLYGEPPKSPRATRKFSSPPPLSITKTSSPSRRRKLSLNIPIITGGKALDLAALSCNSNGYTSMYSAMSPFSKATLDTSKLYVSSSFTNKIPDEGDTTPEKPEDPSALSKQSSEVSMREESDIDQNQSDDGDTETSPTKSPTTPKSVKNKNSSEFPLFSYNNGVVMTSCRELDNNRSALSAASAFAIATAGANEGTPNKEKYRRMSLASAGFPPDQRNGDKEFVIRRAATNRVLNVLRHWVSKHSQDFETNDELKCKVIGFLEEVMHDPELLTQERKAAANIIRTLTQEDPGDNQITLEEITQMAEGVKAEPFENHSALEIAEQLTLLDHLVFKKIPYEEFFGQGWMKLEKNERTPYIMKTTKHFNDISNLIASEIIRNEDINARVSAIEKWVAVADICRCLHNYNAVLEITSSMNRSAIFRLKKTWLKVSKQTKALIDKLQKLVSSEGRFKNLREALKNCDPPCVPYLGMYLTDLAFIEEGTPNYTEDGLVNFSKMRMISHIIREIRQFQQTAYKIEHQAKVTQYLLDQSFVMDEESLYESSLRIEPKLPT
Briefly: Inhibition of GST-tagged Ras-GRF1-catalyzed exchange of bound GDP on histidine-tagged recombinant H-Ras expressed in Escherichia coli M15 at 100 uM by luminescence spectrometry. The procedure, abridged:
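GDP-to-mantGDP exchange measured on 0.25 µM H-Ras·GDP with […] mantGDP and 0.0625 µM RasGRF1, with compound at 0, 50, 100, 250 or 500 µM. Fluorescence read every second for at least 1500 s. Initial rate taken as first derivative at time 0 and normalized to the no-compound control set at 100. Mean of at least three independent experiments.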

The target in data set [7] is GTPase HRas (Homo sapiens) (UniProt P01112). Briefly: Binding affinity to H-Ras expressed in BL21 De3 Escherichia coli assessed as induction of protein denaturation by circular dichroism. On the technique in general: CD spectra are sensitive to the conformation of chiral molecules.
The target is the same in data set [8]. Briefly: Binding affinity to H-Ras expressed in BL21 De3 Escherichia coli assessed as damage to protein structure by circular dichroism.
For data set [9], the system named is NIH3T3. Briefly: Antiproliferative activity against mouse NIH/3T3 cells at 150 uM after 24 hrs by coulter counter. It is filed as functional, cell-based.
Data set [10] has as its system NIH3T3. In words: Antiproliferative activity against mouse NIH/3T3 cells at 450 uM after 24 hrs by coulter counter. Format: functional, cell-based.
The nature of data set [11]: Chemical stability at neutral pH by TLC analysis. Format: physicochemical. The procedure, abridged: (§1)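 Stability assessed by TLC and HPLC after storage at neutral pH for months.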
The nature of data set [12]: Chemical stability at neutral pH by HPLC analysis. It is filed as physicochemical. A digest of the protocol: as §1

Usually inhibition stands for the change of the read-out against control, counted positive when it falls. In the case of `OC[C@H]1O[C@@H](N(Cc2ccc(O)c(O)c2)OCc2ccccc2)[C@H](O)[C@@H](O)[C@@H]1O`, the solubility entry in [1] and in data set [2] was “Soluble” throughout. This molecule also came in with an Activity in [3] of 37 µM. The result (in data set [4]; in the data set with NIH3T3 [5]; in the data set with NIH3T3 [9]; in the data set on NIH3T3 [10]) was Active. Further, the inhibition in data set [6] was 50%. Further, the result in data set [7] and in [8] was inactive. The Stability entry in data set [11] and in [12] was “Stable” each time.
